Here are results for 1 compound from ChEMBL document CHEMBL4665734, “Optimization of globomycin analogs as novel gram-negative antibiotics” (Bioorg Med Chem Lett, 2020).

≈ marks a conversion by molar mass, not a printed value. Calls of active or inactive are those of the source. The rule behind the calls is not given here. Starred links: 1 amine or outer side, 2 acyl side, 3 side chain; linkers in the order of their positions; H or OH if unused. Non-standard residues stand in square brackets, D forms with d. Residues, ends and D or L forms follow the SMILES beside them. *: point of attachment. X1 = CCCCCC[C@@H](OC[C@@H](C)N[*:1])[C@@H](C)C(=O)[*:2]; Gly(cHept) = N[C@H](C(=O)O)C1CCCCCC1; NMeNva = CCC[C@H](NC)C(=O)O; X2 = NC[C@H]1C[C@H](*)C1; Dap = NC[C@H](N)C(=O)O

The clearance is the rate of elimination divided by the concentration. A lower clearance goes with inefficient removal. As a reminder, the logD is the decadic logarithm of the distribution of all forms, ionised or not, between an organic phase and buffer at a given pH. For orientation: half-life means how long it takes for the measured level to halve. Broadly, the EC50 is the concentration giving half of the maximal effect.

Data set [1] can be described thus: Clearance in iv dosed mouse. The format is ADME, organism-based. The conditions noted are these: in vivo.
Data set [2] can be described thus: Stability of the compound in rat plasma assessed as parent compound remaining after 24 hrs. Format: ADME, cell-free. The conditions noted are these: read-out: Stabilty. Summed up: (§1)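 Test compound incubated for 24 hour in human, rat or mouse plasma. Stability is reported as the percentage of parent compound remaining.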
Data set [3] can be described thus: Lipophilicity, logD of the compound at pH 7.4. The conditions noted are these: buffer, pH 7.4, logD.
Data set [4] is described as follows: Growth inhibition of Staphylococcus aureus USA300.
Data set [5] in a line: Stability of the compound in mouse plasma assessed as parent compound remaining after 24 hrs. The format is ADME, cell-free. The conditions noted are these: read-out: Stabilty. The method in brief:
as §1

Data set [6] has as its system Enterobacter cloacae. The data set can be described thus: Inhibition of LspA in Enterobacter cloacae assessed as inhibition of bacterial growth.
Data set [7] is described as follows: Protein binding in rat plasma. Format: ADME, cell-free. The conditions noted are these: read-out: PPB (converted).
Data set [8] in a line: Protein binding in plasma of iv dosed mouse infected with Escherichia coli 25922 assessed as free fraction. Format: ADME, organism-based.
The nature of data set [9]: Protein binding in mouse plasma. The format is ADME, cell-free. The conditions noted are these: read-out: PPB (converted).
Data set [10] concerns Escherichia coli. The data set can be described thus: In vivo inhibition of LspA in Escherichia coli 25922 infected in iv infused mouse neutropenic thigh infection model assessed as reduction in CFU infused for 20 hrs. Format: functional, organism-based. The conditions noted are these: ATCC 25922. Summed up: (§2)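 Neutropenic mouse thigh model infected with E. coli 25922. Compound given by IV infusion over 20 hour. Average blood concentration was measured during the infusion, and thigh CFU was compared with vehicle-treated animals.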

Data set [11] can be described thus: Unbound drug concentration in plasma of iv dosed mouse infected with Escherichia coli 25922. Format: ADME, organism-based. The conditions noted are these: in vivo. Summed up:
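Same infected neutropenic mouse thigh model (E. coli 25922, 20 hour IV infusion). Unbound concentration was derived from the average blood concentration and the free fraction in mouse plasma.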

A short description of data set [12]: Drug concentration in blood of iv dosed mouse infected with Escherichia coli 25922 infused for 20 hrs. Format: ADME, organism-based. The conditions noted are these: read-out: Ct. Summed up: as §2
For data set [13], the system named is Pseudomonas aeruginosa. Nature of the data set: Inhibition of LspA in Pseudomonas aeruginosa assessed as inhibition of bacterial growth.
Data set [14] deals with Escherichia coli CFT073. Nature of the data set: Inhibition of LspA in wild type Escherichia coli CFT073 assessed as inhibition of bacterial growth. The method in brief: (§3)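 Read-out is the minimum inhibitory concentration, reported in µM.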
The nature of data set [15]: Stability of the compound in human plasma assessed as parent compound remaining after 24 hrs. Format: ADME, cell-free. The conditions noted are these: read-out: Stabilty. The method in brief:
as §1

The subject of data set [16] is Klebsiella pneumoniae. The data set can be described thus: Inhibition of LspA in Klebsiella pneumoniae assessed as inhibition of bacterial growth.
A short description of data set [17]: Clearance in rat liver microsomes. Format: ADME, Microsome. Summed up: (§4)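 Intrinsic clearance in rat or mouse liver microsomes, expressed in mL/min/kg.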
Background: Liver microsomes are vesicles of endoplasmic reticulum, rich in cytochrome P450 enzymes.

For data set [18], the system named is Acinetobacter baumannii. The data set can be described thus: Inhibition of LspA in Acinetobacter baumannii assessed as inhibition of bacterial growth.
Data set [19] in a line: Half life in iv dosed mouse. Format: ADME, organism-based. The conditions noted are these: in vivo.
The subject of data set [20] is Escherichia coli. The data set can be described thus: Inhibition of LspA in Escherichia coli CFT073imp4213 harboring outer membrane-permeable mutant assessed as inhibition of bacterial growth. The method in brief: as §3
The nature of data set [21]: Clearance in mouse liver microsomes. Format: ADME, Microsome. The method in brief: as §4
In data set [22] the test system is Escherichia coli ATCC 25922. The data set can be described thus: Inhibition of LspA in wild type Escherichia coli 25922 assessed as inhibition of bacterial growth. Summed up:
as §3

The test system of data set [23] is Jurkat. Nature of the data set: Cytotoxicity against human Jurkat cells. Format: cell-based. Summed up:
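Jurkat cell growth assay. Result reported as antiproliferative EC50.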

`CCCCCC[C@H]1OC[C@@H](C)NC(=O)[C@H](CO[C@H]2C[C@H](CN)C2)NC(=O)[C@H](CN)NC(=O)[C@H](C2CCCCCC2)NC(=O)[C@H](CCC)N(C)C(=O)[C@@H]1C` (cyclo([Dap]S(X2)[X1][NMeNva][Gly(cHept)])) had a clearance in [1] of 2.9 mL/min/kg. Also, the remaining at 24 h in data set [2] is 96%; in [5] it was 101%; in data set [15], 98%. In data set [3], this compound yielded a logD of 1.6. The MIC came to 50 µM (≈ 37.5 µg/mL) in [4]; 6.3 µM (≈ 4.73 µg/mL) in data set [6]; 100 µM (≈ 75 µg/mL) in [13]; 3.1 µM (≈ 2.33 µg/mL) in [14]; 18 µM (≈ 13.5 µg/mL) in data set [16]; 18 µM (≈ 13.5 µg/mL) in [18]. For the same compound, the MIC in data set [20] amounted to 0.048 µM (≈ 0.036 µg/mL); in [22], 3.1 µM (≈ 2.33 µg/mL). The fraction unbound in data set [7] is 0.033; in data set [8], 0.011; in data set [9] it was 0.011. Besides, the outcome in data set [10] was inactive. Besides, the “Cp(f)” value in data set [11] is 0.3 µM. The concentration at 20 h in data set [12] was 27 µM. Further, the CLhep predicted in data set [17] is 20 mL/min/kg; in data set [21], 43 mL/min/kg. This compound also had a half-life in data set [19] of 4 h. In data set [23], this compound yielded an EC50 greater than 100 µM.
